Experimental data as given in ChEMBL document CHEMBL4732237, “Discovery of 4-alkoxy-2-aryl-6,7-dimethoxyquinolines as a new class of topoisomerase I inhibitors endowed with potent in vitro anticancer activity” (2021).

Columns and labels:
Type in all cases: functional
Conditions in all cases: read-out: GI
[1] = tested on: T47D; experiment: Growth inhibition of human T47D cells at 10 uM incubated for 48 hrs by sulforhodamine B assay relative to control
Method in brief: (§1)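 NCI one-dose screen across a 59-line panel. Cells were grown in RPMI 1640 with 5% FBS and 2 mM L-glutamine, plated and pre-incubated 24 h, then exposed to drug for 48 h at 37 °C, 5% CO2. Adherent cells were fixed with cold TCA (10% final), stained with 0.4% SRB in 1% acetic acid and read at 515 nm. Result is percent growth relative to no-drug control and time-zero cell count.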

[2] = tested on: SW-620; experiment: Growth inhibition of human SW-620 cells at 10 uM incubated for 48 hrs by sulforhodamine B assay relative to control; method in brief: as §1
[3] = tested on: A498; experiment: Growth inhibition of human A498 cells at 10 uM incubated for 48 hrs by sulforhodamine B assay relative to control; method in brief: as §1
[4] = tested on: SF-268; experiment: Growth inhibition of human SF-268 cells at 10 uM incubated for 48 hrs by sulforhodamine B assay relative to control
Method in brief: (§2)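 NCI one-dose screen. Cells grown in RPMI 1640 with 5% FBS and 2 mM L-glutamine, plated and incubated 24 h at 37 °C, 5% CO2. DMSO-dissolved drug added, then 48 h further incubation. Adherent cells fixed with cold TCA, suspension cells fixed after settling. Stained with 0.4% SRB, absorbance read at 515 nm. Reported as percent growth relative to no-drug control and time-zero cell number.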

[5] = tested on: MDA-MB-231; experiment: Growth inhibition of human MDA-MB-231 cells at 10 uM incubated for 48 hrs by sulforhodamine B assay relative to control
Method in brief: (§3)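 NCI-60 single-dose screen. Cells were grown in RPMI 1640 with 5% FBS and 2 mM L-glutamine and plated 24 h before drug addition. Compound was added at one concentration in DMSO-derived medium and incubated for 48 h at 37 °C in 5% CO2. Read-out was SRB protein stain at 515 nm. Result is percent growth versus the no-drug control and the time-zero cell count; values below 0 indicate lethality.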

[6] = tested on: SK-OV-3; experiment: Growth inhibition of human SK-OV-3 cells at 10 uM incubated for 48 hrs by sulforhodamine B assay relative to control; method in brief: as §2
[7] = tested on: HOP-62; experiment: Growth inhibition of human HOP-62 cells at 10 uM incubated for 48 hrs by sulforhodamine B assay relative to control; method in brief: as §3
[8] = tested on: SN12C; experiment: Growth inhibition of human SN12C cells at 10 uM incubated for 48 hrs by sulforhodamine B assay relative to control; method in brief: as §2
[9] = tested on: MDA-MB-468; experiment: Growth inhibition of human MDA-MB-468 cells at 10 uM incubated for 48 hrs by sulforhodamine B assay relative to control; method in brief: as §3
[10] = tested on: OVCAR-3; experiment: Growth inhibition of human OVCAR-3 cells at 10 uM incubated for 48 hrs by sulforhodamine B assay relative to control; method in brief: as §2
[11] = tested on: SNB-75; experiment: Growth inhibition of human SNB-75 cells at 10 uM incubated for 48 hrs by sulforhodamine B assay relative to control; method in brief: as §2
[12] = tested on: MCF7; experiment: Growth inhibition of human MCF7 cells at 10 uM incubated for 48 hrs by sulforhodamine B assay relative to control; method in brief: as §3
[13] = tested on: HL-60(TB); experiment: Growth inhibition of human HL-60(TB) cells at 10 uM incubated for 48 hrs by sulforhodamine B assay relative to control
Method in brief: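 NCI-60 one-dose screen: same culture, 48 h drug exposure and SRB read-out. Reported as percent growth relative to no-drug control and to time-zero cell number; 0–100 means growth inhibition, below 0 means lethality.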

[14] = tested on: NCI-H522; experiment: Growth inhibition of human NCI-H522 cells at 10 uM incubated for 48 hrs by sulforhodamine B assay relative to control; method in brief: as §2
[15] = tested on: PC-3; experiment: Growth inhibition of human PC-3 cells at 10 uM incubated for 48 hrs by sulforhodamine B assay relative to control; method in brief: as §2
[16] = tested on: SF-539; experiment: Growth inhibition of human SF-539 cells at 10 uM incubated for 48 hrs by sulforhodamine B assay relative to control; method in brief: as §2
[17] = tested on: NCI-H226; experiment: Growth inhibition of human NCI-H226 cells at 10 uM incubated for 48 hrs by sulforhodamine B assay relative to control; method in brief: as §2
[18] = tested on: EKVX; experiment: Growth inhibition of human EKVX cells at 10 uM incubated for 48 hrs by sulforhodamine B assay relative to control; method in brief: as §3
[19] = tested on: COLO 205; experiment: Growth inhibition of human COLO 205 cells at 10 uM incubated for 48 hrs by sulforhodamine B assay relative to control; method in brief: as §3
[20] = tested on: UACC-62; experiment: Growth inhibition of human UACC-62 cells at 10 uM incubated for 48 hrs by sulforhodamine B assay relative to control; method in brief: as §1
[21] = tested on: OVCAR-8; experiment: Growth inhibition of human OVCAR-8 cells at 10 uM incubated for 48 hrs by sulforhodamine B assay relative to control; method in brief: as §2
[22] = tested on: MOLT-4; experiment: Growth inhibition of human MOLT-4 cells at 10 uM incubated for 48 hrs by sulforhodamine B assay relative to control; method in brief: as §2
[23] = tested on: HOP-92; experiment: Growth inhibition of human HOP-92 cells at 10 uM incubated for 48 hrs by sulforhodamine B assay relative to control; method in brief: as §3
[24] = tested on: SK-MEL-28; experiment: Growth inhibition of human SK-MEL-28 cells at 10 uM incubated for 48 hrs by sulforhodamine B assay relative to control; method in brief: as §2
[25] = tested on: M14; experiment: Growth inhibition of human M14 cells at 10 uM incubated for 48 hrs by sulforhodamine B assay relative to control; method in brief: as §3
[26] = tested on: NCI-H23; experiment: Growth inhibition of human NCI-H23 cells at 10 uM incubated for 48 hrs by sulforhodamine B assay relative to control; method in brief: as §2
[27] = tested on: KM12; experiment: Growth inhibition of human KM12 cells at 10 uM incubated for 48 hrs by sulforhodamine B assay relative to control; method in brief: as §3
[28] = tested on: SK-MEL-2; experiment: Growth inhibition of human SK-MEL-2 cells at 10 uM incubated for 48 hrs by sulforhodamine B assay relative to control; method in brief: as §2
[29] = tested on: NCI-H322M; experiment: Growth inhibition of human NCI-H322M cells at 10 uM incubated for 48 hrs by sulforhodamine B assay relative to control; method in brief: as §2
[30] = tested on: SK-MEL-5; experiment: Growth inhibition of human SK-MEL-5 cells at 10 uM incubated for 48 hrs by sulforhodamine B assay relative to control; method in brief: as §2
[31] = tested on: UACC-257; experiment: Growth inhibition of human UACC-257 cells at 10 uM incubated for 48 hrs by sulforhodamine B assay relative to control; method in brief: as §1
[32] = tested on: Hs-578T; experiment: Growth inhibition of human HS-578T cells at 10 uM incubated for 48 hrs by sulforhodamine B assay relative to control; method in brief: as §3
[33] = tested on: OVCAR-5; experiment: Growth inhibition of human OVCAR-5 cells at 10 uM incubated for 48 hrs by sulforhodamine B assay relative to control; method in brief: as §2
[34] = tested on: LOX IMVI; experiment: Growth inhibition of human LOX IMVI cells at 10 uM incubated for 48 hrs by sulforhodamine B assay relative to control; method in brief: as §3
[35] = tested on: MDA-MB-435; experiment: Growth inhibition of human MDA-MB-435 cells at 10 uM incubated for 48 hrs by sulforhodamine B assay relative to control; method in brief: as §3
[36] = tested on: SF-295; experiment: Growth inhibition of human SF-295 cells at 10 uM incubated for 48 hrs by sulforhodamine B assay relative to control; method in brief: as §2

Measured: inhibition of growth at 10 µM

COc1cc2nc(-c3ccc(Cl)cc3)cc(OCCN3CCC(O)CC3)c2cc1OC
3%: all assays above
